Hits are enriched below; roughly 1.4% of the tested compounds scored in any of these assays.
EBNA-1 inhibitor = EBNA-1 DNA-binding inhibitors, primary screen, biochemical, fluorescence polarization; inhibition, % at 14.8 µM; AID 1950, 2009; 300,000 compounds, 0.34% hits; in the data active means inhibition above about 28%
core dimer inh = inhibitors of HCV core protein dimerization, primary screen, biochemical, TR-FRET, high-throughput | TR-FRET GST/Flag-core106 dimerization, 1536-well | inhibition, % at 5 µM | 300,000 compounds, 0.33% hits;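 active means inhibition above the mean of all tested compounds plus 3 SD, set per screening campaign, cut at about 45% in these data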
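System: GST/Flag-tagged HCV core106 proteins. Incubation: compound-protein-antibody incubation 4 h at 22.5 °C. Technique: HTRF with 340 nm excitation, 617/671 nm emission. Medium: KF-containing HEPES buffer, pH 7.45, DTT, CHAPS, BSA. Read-out: inhibition (%) from 671 over 617 nm ratio. Also added: Eu(K)-anti-GST 90 ng/mL plus XL665-anti-Flag 1 µg/mL.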
NS3 helicase inh = inhibitors of HCV NS3 helicase, primary screen, biochemical, Cy5 molecular beacon fluorescence; Hepatitis C virus NS3 helicase; NS3 helicase DNA unwinding; inhibition, % at 10.9 µM; 290,000 compounds, 0.56% hits; AID 1800, 2009;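 active means inhibition above the mean of all tested compounds plus 3 SD, set per campaign, cut at about 35% in these data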;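 further: 0% = DMSO wells and 100% = thioflavine S control wells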
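System: NS3 helicase fragment of HCV / Schedule: 1 h at 25 °C / Control set: DMSO alone as 0% and 110 µM thioflavine S as 100% / Reagent: Cy5/quencher beacon DNA duplex and ATP to start / Technique: Cy5 fluorescence / Replication: singlicate / Evaluation: % inhibition of end-to-start signal ratio versus controls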
ZTA DNA inh = blocks Epstein-Barr virus ZTA, an EBNA-1 counter-screen | ZTA-DNA binding, fluorescence polarization | AID 2234 | P03206 | 320,000 compounds, 0.15% hits | inhibition, % at 11 µM; in the data active means inhibition above about 33%
Target sequence (P03206 whole entry, looked up): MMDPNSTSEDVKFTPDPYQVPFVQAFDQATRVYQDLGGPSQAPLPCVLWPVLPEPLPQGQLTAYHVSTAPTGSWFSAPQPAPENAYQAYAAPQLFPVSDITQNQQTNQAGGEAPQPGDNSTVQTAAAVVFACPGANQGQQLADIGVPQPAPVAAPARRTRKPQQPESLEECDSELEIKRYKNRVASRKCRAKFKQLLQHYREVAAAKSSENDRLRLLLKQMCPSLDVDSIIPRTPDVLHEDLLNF
UBC9 SUMO inh = inhibitors of in vitro SUMOylation cascade, primary screen, biochemical, HTRF, uHTS; SUMO-conjugating enzyme UBC9 (Homo sapiens), P63279; AID 2006, 2009; inhibition, % at 35 µM; 290,000 compounds, 0.36% hits; HTRF SUMOylation assay, SAE1/SAE2 + UBC9; in the data active means inhibition above about 50%, passing the limit was not always enough
Target sequence (P63279 whole entry, looked up): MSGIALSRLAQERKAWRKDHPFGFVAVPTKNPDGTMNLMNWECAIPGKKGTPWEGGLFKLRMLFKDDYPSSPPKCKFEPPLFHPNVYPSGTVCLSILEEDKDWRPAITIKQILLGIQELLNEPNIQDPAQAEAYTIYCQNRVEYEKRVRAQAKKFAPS
NS3 hel confirm = HCV NS3 helicase inhibitors, retest, confirmation, biochemical, Cy5 molecular beacon fluorescence, triplicate | shares compounds with NS3 helicase inh | NS3 helicase DNA unwinding | inhibition, % at 10.9 µM | 1,600 compounds, 31% hits;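 active means inhibition above the mean of all tested compounds plus 3 SD, cutoff set per campaign, cut at about 36% in these data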
FID counter trip = compounds displacing fluorescent DNA intercalator, artefact control for HCV NS3 helicase inhibitor project, biochemical, FID fluorescence, triplicate | shares compounds with NS3 helicase inh | 1,600 compounds, 4% hits | DNA fluorescent intercalator displacement | AID 1945, 2009 | inhibition, % at 7.9 µM; in the data active means inhibition above about 37%;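 further: 0% = vehicle and 100% = reference compound; higher means more displacement of ethidium bromide from the DNA hairpin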
Starred values were filed as active, the others as inactive; u = inconclusive; x = not tested or not shown.

SMILES	EBNA-1 inhibitor	core dimer inh	NS3 helicase inh	ZTA DNA inh	UBC9 SUMO inh	others
O=C(NC1CCCC1)C(=O)N(c1ccccc1F)C(C(=O)NCC1CCCO1)c1cccs1 (stereo not drawn)	-7	-15	36*	-19	4	NS3 hel confirm=-15;FID counter trip=-36
COCCCN1C(=O)C(=O)/C(=C(/O)c2ccc(S(=O)(=O)N3CCCCC3)cc2)C1c1ccc(F)cc1 (stereo not drawn)	-5	3	44*	5	-2	NS3 hel confirm=-4;FID counter trip=-29
Oc1c(Br)cc(Cl)cc1C=Nc1ccc(N2CCOCC2)cc1	2	-4	43*	12	37	NS3 hel confirm=13;FID counter trip=13
COc1ccc(C(=O)Nc2ccccc2C(=O)O)cc1Cl	-12	-5	39*	-15	-3	NS3 hel confirm=30;FID counter trip=9
O=C1CN(C(=O)N[C@@H](Cc2ccccc2)C(=O)N[C@@H](Cc2ccccc2)C(=O)O)c2ccccc2N1	-6	-3	36*	0	12	NS3 hel confirm=-23;FID counter trip=-31
CC(C)(C)C1CCc2[nH]nc(C(=O)O)c2C1 (stereo not drawn)	-11	12	37*	-1	7	NS3 hel confirm=-14;FID counter trip=-1
COc1cc(/C=N/NC(N)=O)cc([N+](=O)[O-])c1O	5	-38	39*	-1	16	NS3 hel confirm=-12;FID counter trip=5
COc1cc(C(=O)OCC(=O)NCc2ccco2)cc(OC)c1OC	9	21	4	-16	12
CCOC(=O)c1ccc(N2C(=O)C3CC=CCC3C2=O)cc1 (stereo not drawn)	1	-2	3	9	3
COc1ccc(OC)c(NC(=O)CN2C(=O)C3(OCCCO3)c3ccccc32)c1	6	2	54*	-3	9	NS3 hel confirm=-2;FID counter trip=-22
CCCCCOc1ccc(N2C(=O)CC(N(O)c3ccccc3)C2=O)cc1 (stereo not drawn)	4	18	45*	-22	-1	NS3 hel confirm=7;FID counter trip=4
C#CCn1c(=NC(=O)c2sc3ccccc3c2Cl)sc2cc(S(N)(=O)=O)ccc21	35*	66*	4	4	45
O=C(Nc1nnc(C2=COCCO2)o1)c1cccc(Br)c1	4	-4	39*	-17	12	NS3 hel confirm=-8;FID counter trip=4
CCN(CC(=O)Nc1ccc(NC(C)=O)cc1)C(=O)CCCc1nc2ccccc2c(=O)[nH]1	1	4	x	7	x
O=C(CC1SC(=O)N(c2ccccc2)C1=O)Nc1ccccc1 (stereo not drawn)	6	-4	38*	10	-2	NS3 hel confirm=-22;FID counter trip=12
N#C/C(=C(/O)COC(=O)CSc1ccc(Cl)cc1)c1nc2ccccc2[nH]1	12	13	-6	13	3
O=C(CSc1n[nH]c(-c2cccs2)n1)NCCc1ccccc1	13	-7	x	-3	x
CC1CCN(S(=O)(=O)c2cn(CC(=O)Nc3ccc(C#N)cc3)cn2)CC1	-2	0	-4	10	16
O=C(CN1C(=O)NC2(CCCC2)C1=O)OCc1cccc(Br)c1	x	x	x	4	x
Cc1c(NC(=O)C(C)OC(=O)c2c3c(nc4ccccc24)CCC3)c(=O)n(-c2ccccc2)n1C (stereo not drawn)	3	14	39*	-1	-1	NS3 hel confirm=-25;FID counter trip=-28
Clc1ccccc1C1=CC(c2ccco2)n2ncnc2N1 (stereo not drawn)	7	-3	41*	-6	28	NS3 hel confirm=5;FID counter trip=-12
CC1Oc2ccccc2N(CC(=O)NCCN2CCOCC2)C1=O (stereo not drawn)	5	0	12	2	28
COc1ccc(C2=CC3=CC(=O)C(C)(O)C(=O)C3=CO2)cc1 (stereo not drawn)	3	19	x	5	x
CCN(CCO)c1nc(SC)nc2c1sc1nc(-c3ccco3)c3c(c12)CCC3	11	80*	36*	11	27	NS3 hel confirm=81*;FID counter trip=27
NNc1nc2sc3c(c2c(=O)n1Cc1ccccc1)CCC3	-8	20	44*	-28	40	NS3 hel confirm=10;FID counter trip=-16
SMILES	EBNA-1 inhibitor	core dimer inh	NS3 helicase inh	ZTA DNA inh	UBC9 SUMO inh	others
CC1=NN(c2cccc(Cl)c2)C(=O)C1	-2	-4	-5	-1	12
Cc1nc(SCC(=O)Nn2c(-c3ccccc3)nc3ccccc3c2=O)n[nH]1	9	2	47*	-8	0	NS3 hel confirm=-16;FID counter trip=2
NC(=O)c1sc2nc(-c3ccco3)ccc2c1N	4	-17	74*	11	76*	NS3 hel confirm=-6;FID counter trip=0
CCOc1cccc(NC(=O)/C(C#N)=C\c2cn(CC(=O)O)c3ccccc23)c1	-9	9	40*	-17	8	NS3 hel confirm=49*;FID counter trip=-7
COc1ccc2oc(=O)c(-c3nnc(NCc4ccco4)s3)cc2c1	-9	15	37*	7	u	NS3 hel confirm=-5;FID counter trip=23
COc1ccc2cc(CCNS(=O)(=O)c3c(C)cc(C)cc3C)c(=O)[nH]c2c1	14	6	4	5	7
Cc1cc(C)c(NC(=O)c2ccc(CNS(=O)(=O)c3cc(C(F)(F)F)ccc3Cl)cc2)c(C)c1	-3	15	36*	-1	24	NS3 hel confirm=-4;FID counter trip=-14
COc1ccc(C2(CNC(=O)/C=C/c3ccco3)CCCC2)cc1OC	-5	23	38*	4	-20	NS3 hel confirm=-1;FID counter trip=-55
CCN1C(=O)c2ccccc2Sc2ccc(C(=O)NCCCN(CC(C)C)CC(C)C)cc21	2	0	-34	6	-15
CC(=C/c1ccccc1)/C=N/NC(=O)c1nnn(-c2nonc2N)c1CN1CCC(C)CC1	-5	17	-26	4	-6
Cc1[nH]nc2c1C(c1ccsc1C)C(C#N)=C(N)O2 (stereo not drawn)	-1	-12	0	-6	19
Cn1cc(/C=C(\NC(=O)c2ccccc2Cl)C(=O)NCCCn2ccnc2)c2ccccc21	-14	-17	-12	-1	-12
COc1ccccc1NC(=O)CN1CCC(C(=O)c2ccc(F)cc2)CC1	-5	8	-14	-15	-11
CCN(CC)c1ccc(/C=C(\C#N)C(=O)NCc2ccccc2)cc1	1	11	-2	-6	-4
NC1=NC(=O)/C(=C/c2cccc(F)c2)S1	5	4	4	8	6
CCOC(=O)c1cnc(-c2ccccc2)nc1N1CCOCC1	-8	0	49*	-2	11	NS3 hel confirm=-14;FID counter trip=-20
COc1cc(/C=C2\SC(=O)N(CC(=O)Nc3ccccc3F)C2=O)cc(Cl)c1O	0	-10	-10	3	x
CCN(CC)S(=O)(=O)c1cc(NC(=O)CSc2nnc(N)s2)ccc1C	x	x	x	-18	x
O=C(COC(=O)C1CCC1)Nc1ncc(Cl)cc1Cl	5	-1	x	-1	x
O=C(CN1C(=O)C2CC=CCC2C1=O)NCC1COc2ccccc2O1 (stereo not drawn)	-7	-5	85*	2	0	NS3 hel confirm=-19;FID counter trip=6
Cc1ccc(S(=O)(=O)N2CCC(C(=O)OCC(=O)NC3(C#N)CCCCC3)CC2)cc1C	-9	-2	x	5	x
N#Cc1ccc(CN2CCN(C(=O)c3ccc(S(=O)(=O)NCc4ccco4)cc3)CC2)cc1	x	x	x	4	x
CCc1noc(C)c1C(=O)Nc1sc(C(=O)N(C)C)c(C)c1C#N	1	4	-1	6	-7
N#CC1=C(S)N(c2ccccc2)C(c2ccc(-c3cccc(Cl)c3)o2)NC1=O (stereo not drawn)	10	32	36*	17	9	NS3 hel confirm=60*;FID counter trip=2
